Measured values published in ChEMBL document CHEMBL1125928, “Isoprenyl phosphinylformates: new inhibitors of squalene synthetase” (J Med Chem, 1991).

T1: Squalene synthase (Rattus norvegicus, UniProt Q02769)
T1 sequence (Q02769 whole entry): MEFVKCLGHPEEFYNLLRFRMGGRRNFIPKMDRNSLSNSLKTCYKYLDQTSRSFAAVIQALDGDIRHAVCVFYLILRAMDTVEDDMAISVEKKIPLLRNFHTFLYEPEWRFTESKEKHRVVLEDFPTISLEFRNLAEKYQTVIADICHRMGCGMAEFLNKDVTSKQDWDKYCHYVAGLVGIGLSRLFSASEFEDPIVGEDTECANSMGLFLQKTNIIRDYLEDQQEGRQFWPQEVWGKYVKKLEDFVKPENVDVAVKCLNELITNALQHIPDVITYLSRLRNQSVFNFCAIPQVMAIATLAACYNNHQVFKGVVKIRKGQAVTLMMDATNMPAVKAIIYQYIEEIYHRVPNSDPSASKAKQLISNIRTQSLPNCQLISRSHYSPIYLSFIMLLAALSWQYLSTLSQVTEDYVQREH

B1: Squalene synthase (Rattus norvegicus), Q02769 (protein)
chain: T1 sequence (Q02769 whole entry)

Tests used:
Squalene synthase [1] = biological target: T1, Squalene synthase; test: Inhibitory activity against liver microsomal Squalene synthase; conditions: read-out: I50
Rattus norvegicus [2] = organism: Rattus norvegicus; test: Compound was tested for the inhibition of cholesterol biosynthesis from [14C]- acetate in freshly isolated rat hepatocytes; assay type: functional; conditions: Hepatocyte, read-out: I50
Homo sapiens [3] = organism: Homo sapiens; test: Compound was tested for the inhibition of cholesterol biosynthesis from [14C]- acetate in freshly isolated from human skin fibroblasts; inactive at 100 uM; assay type: functional, organism-based
Homo sapiens [4] = organism: Homo sapiens; test: Compound was tested for the inhibition of cholesterol biosynthesis from [14C]- acetate in freshly isolated from human skin fibroblasts; inactive at 30 uM; assay type: functional
Homo sapiens [5] = organism: Homo sapiens; test: Compound was tested for the inhibition of cholesterol biosynthesis from [14C]- acetate in freshly isolated from human skin fibroblasts; assay type: functional, organism-based; conditions: read-out: I50
Homo sapiens [6] = organism: Homo sapiens; test: Compound was tested for the inhibition of cholesterol biosynthesis from [14C]- acetate in freshly isolated from human skin fibroblasts; inactive at 300 uM; assay type: functional, organism-based
Rattus norvegicus [7] = organism: Rattus norvegicus; test: Compound was tested for the inhibition of cholesterol biosynthesis from [14C]- acetate in freshly isolated rat hepatocytes; inactive at 200 uM; assay type: functional; conditions: hepatocyte
Squalene synthase [8] = biological target: T1, Squalene synthase; test: Inhibitory activity against microsomal squalene synthase
Homo sapiens [9] = organism: Homo sapiens; test: Compound was tested for the inhibition of cholesterol biosynthesis from [14C]- acetate in freshly isolated from human skin fibroblasts; inactive at 15 uM; assay type: functional, organism-based
[10] = compound: CC(C)=CCC/C(C)=C/CC/C(C)=C/COP(=O)(O)OP(=O)(O)O; test: Competitive inhibitory activity against microsomal Squalene synthase
Method in brief: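 Rat microsomal enzyme; inhibitor at 0, 2.5, 10 and 30 μM against FPP varied from 5 to 50 μM, with NADPH held saturating at 0.9 mM. Inhibition type and Ki were taken from double-reciprocal (Lineweaver-Burk) plots of the kinetic data.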

Molecule | IC50 (Squalene synthase [1]) [µM] | IC50 (Rattus norvegicus [2]) [µM] | further results
CC(C)=CCC/C(C)=C/CC/C(C)=C/COP(=O)(O)CC(=O)O | 86 | 273 | –
CC(C)=CCC/C(C)=C/CC/C(C)=C/CCCOP(=O)(O)C(=O)O | 41.6 | – | –
CC(C)=CCC/C(C)=C/CC/C(C)=C/CCP(=O)([O-])CC(=O)[O-].[K+].[K+] | – | 71 | I50 (Homo sapiens [3]): Inactive
CC(C)=CCC/C(C)=C/CC/C(C)=C/CCP(=O)([O-])C(=O)[O-].[Na+].[Na+] | 100 | 5.7 | I50 (Homo sapiens [4]): Inactive
CCOC(=O)P(=O)(O)CCC/C=C(\C)CC/C=C(\C)CCC=C(C)C | 112 | 24 | IC50 (Homo sapiens [5]): 2.2 µM
CC(C)=CCC/C(C)=C/CC/C(C)=C/CCC[PH](=O)O | 197 | – | –
CC(C)=CCC/C(C)=C/CC/C(C)=C/CCCP(=O)([O-])C(=O)[O-].[Na+].[Na+] | 31.8 | 30 | I50 (Homo sapiens [6]): Inactive
CC(C)=CCC/C(C)=C/CC/C(C)=C/CCP(=O)(O)CP(=O)(O)O | – | – | I50 (Rattus norvegicus [7]): Inactive; I50 (Homo sapiens [3]): Inactive; Ki (Squalene synthase [8]): 10 µM
CCOC(=O)P(=O)(O)OCC/C=C(\C)CC/C=C(\C)CCC=C(C)C | 106 | 9 | IC50 (Homo sapiens [5]): 12 µM
CC(C)=CCC/C(C)=C/CC/C(C)=C/CCOP(=O)([O-])C(=O)[O-].[Na+].[Na+] | 8.7 | 6 | I50 (Homo sapiens [9]): Inactive
B1 | – | – | Km [10]: 12.7 µM
